Assay results taken from ChEMBL document CHEMBL1127424, “7-azetidinylquinolones as antibacterial agents. 2. Synthesis and biological activity of 7-(2,3-disubstituted-1-azetidinyl)-4-oxoquinoline- and -1,8-naphthyridine-3-carboxylic acids. Properties and structure-activity relationships of quinolones with an azetidine moiety” (J Med Chem, 1994).
Converted amounts (≈) assume the structure as drawn.

Legend:
[1] = HPLC capacity factor (k'); assay type: ADME
Method in brief: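 Ion-pair reversed-phase HPLC on ODS-2 (10 μm) at 45 °C. Mobile phase: 10 mM sodium heptanesulfonate plus 50 mM KH2PO4 (pH 3.5)–methanol 45:55, 1 mL/min. Samples at 100 μg/mL in DMF, injected in duplicate, UV 280 nm. k' = (tR − t0)/t0.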

Enterococcus faecalis = assay: In vitro minimum inhibitory concentration for Streptococcus faecalis ATCC 10541; assay type: functional
Method in brief: (§1)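 Serial 2-fold agar dilution in Mueller Hinton medium, run alongside a reference quinolone. Inoculum adjusted to 10⁸ cfu/mL; compound range 0.007–16 μg/mL.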

Klebsiella pneumoniae = assay: In vitro minimum inhibitory concentration to inhibit Klebsiella pneumoniae ATCC 10031; assay type: functional; method in brief: as §1
Escherichia coli = assay: In vitro minimum inhibitory concentration for Escherichia coli ATCC 10799; assay type: functional; method in brief: as §1
Bacillus cereus = assay: In vitro minimum inhibitory concentration for Bacillus cereus ATCC 11778; assay type: functional; method in brief: as §1
[2] = system: Staphylococcus epidermidis; assay: In vitro minimum inhibitory concentration for Staphylococcus epidermidis ATCC 155-1; assay type: functional; method in brief: as §1
Enterobacter cloacae = assay: In vitro minimum inhibitory concentration for Enterobacter cloacae ATCC 23355; assay type: functional
Staphylococcus aureus = assay: In vitro minimum inhibitory concentration for Staphylococcus aureus ATCC 25178; assay type: functional; method in brief: as §1
Bacillus subtilis = assay: In vitro minimum inhibitory concentration for Bacillus subtilis ATCC 6633; assay type: functional; method in brief: as §1
Morganella morganii = assay: In vitro minimum inhibitory concentration for Morganella morganii ATCC 8019; assay type: functional; method in brief: as §1
Pseudomonas aeruginosa = assay: In vitro minimum inhibitory concentration for Pseudomonas aeruginosa ATCC 10145; assay type: functional; method in brief: as §1
Proteus vulgaris = assay: In vitro minimum inhibitory concentration for Proteus vulgaris ATCC 8427; assay type: functional; method in brief: as §1

Row | SMILES | Log k' [1] | MIC (Enterococcus faecalis) [µg/mL] | MIC (Klebsiella pneumoniae) [µg/mL] | MIC (Escherichia coli) [µg/mL] | MIC (Bacillus cereus) [µg/mL] | MIC [2] [µg/mL] | MIC (Enterobacter cloacae) [µg/mL] | MIC (Staphylococcus aureus) [µg/mL] | MIC (Bacillus subtilis) [µg/mL] | MIC (Morganella morganii) [µg/mL] | MIC (Pseudomonas aeruginosa) [µg/mL] | MIC (Proteus vulgaris) [µg/mL]
1 | C[C@H]1[C@H](N)CN1c1cc2c(cc1F)c(=O)c(C(=O)O)cn2C(C)(C)C | 0.1399 | 0.5 (≈ 1.44 µM) | 0.015 (≈ 0.0432 µM) | 0.25 (≈ 0.72 µM) | 0.25 (≈ 0.72 µM) | 0.25 (≈ 0.72 µM) | 0.12 (≈ 0.345 µM) | 0.25 (≈ 0.72 µM) | 0.06 (≈ 0.173 µM) | 0.25 (≈ 0.72 µM) | 2 (≈ 5.76 µM) | 0.25 (≈ 0.72 µM)
2 | CCn1cc(C(=O)O)c(=O)c2cc(F)c(N3CC(C)(N)C3)nc21 | -0.2296 | – | – | – | – | – | – | – | – | – | – | –
3 | CC1(C)[C@@H](N)CN1c1nc2c(cc1F)c(=O)c(C(=O)O)cn2C1CC1 | -0.0223 | 2 (≈ 5.77 µM) | 0.06 (≈ 0.173 µM) | 0.25 (≈ 0.722 µM) | 0.06 (≈ 0.173 µM) | 0.12 (≈ 0.346 µM) | 0.12 (≈ 0.346 µM) | 0.12 (≈ 0.346 µM) | 0.06 (≈ 0.173 µM) | 0.25 (≈ 0.722 µM) | 2 (≈ 5.77 µM) | 0.5 (≈ 1.44 µM)
4 | CC1(N)CN(c2c(F)cc3c(=O)c(C(=O)O)cn(-c4ccc(F)cc4F)c3c2Cl)C1 | 0.3448 | – | – | – | – | – | – | – | – | – | – | –
5 | CC1(N)CN(c2nc3c(cc2F)c(=O)c(C(=O)O)cn3-c2ccc(F)cc2)C1 | -0.0388 | – | – | – | – | – | – | – | – | – | – | –
6 | C[C@H]1[C@H](N)CN1c1c(F)cc2c(=O)c(C(=O)O)cn(CCF)c2c1F | -0.1024 | 2 (≈ 5.63 µM) | 0.03 (≈ 0.0844 µM) | 0.12 (≈ 0.338 µM) | 0.5 (≈ 1.41 µM) | 0.5 (≈ 1.41 µM) | 0.12 (≈ 0.338 µM) | 0.5 (≈ 1.41 µM) | 0.12 (≈ 0.338 µM) | 0.06 (≈ 0.169 µM) | 1 (≈ 2.81 µM) | 0.5 (≈ 1.41 µM)
7 | CC1(N)CN(c2c(F)cc3c(=O)c(C(=O)O)cn(CCF)c3c2Cl)C1 | -0.0332 | – | – | – | – | – | – | – | – | – | – | –
8 | C[C@H]1[C@H](N)CN1c1c(F)cc2c(=O)c(C(=O)O)cn3c2c1SCC3 | -0.1195 | 8 (≈ 22.9 µM) | 0.25 (≈ 0.716 µM) | 0.5 (≈ 1.43 µM) | 1 (≈ 2.86 µM) | 0.5 (≈ 1.43 µM) | 0.25 (≈ 0.716 µM) | 1 (≈ 2.86 µM) | 0.25 (≈ 0.716 µM) | 0.25 (≈ 0.716 µM) | 2 (≈ 5.72 µM) | 1 (≈ 2.86 µM)
9 | CC1(C)[C@@H](N)CN1c1c(F)cc2c(=O)c(C(=O)O)cn(C3CC3)c2c1F | 0.1903 | 0.5 (≈ 1.38 µM) | 0.03 (≈ 0.0826 µM) | 0.12 (≈ 0.33 µM) | 0.12 (≈ 0.33 µM) | 0.12 (≈ 0.33 µM) | 0.06 (≈ 0.165 µM) | 0.12 (≈ 0.33 µM) | 0.015 (≈ 0.0413 µM) | 0.12 (≈ 0.33 µM) | 2 (≈ 5.5 µM) | 0.25 (≈ 0.688 µM)
10 | CN(C)C1CN(c2nc3c(cc2F)c(=O)c(C(=O)O)cn3C2CC2)C1 | 0.464 | – | – | – | – | – | – | – | – | – | – | –
11 | CCn1cc(C(=O)O)c(=O)c2cc(F)c(N3C[C@@H](N)[C@@H]3C)cc21 | -0.0915 | 2 (≈ 6.26 µM) | 0.06 (≈ 0.188 µM) | 0.25 (≈ 0.783 µM) | 1 (≈ 3.13 µM) | 0.25 (≈ 0.783 µM) | 0.12 (≈ 0.376 µM) | 1 (≈ 3.13 µM) | 0.12 (≈ 0.376 µM) | 0.25 (≈ 0.783 µM) | 2 (≈ 6.26 µM) | 1 (≈ 3.13 µM)
12 | C[C@H]1[C@@H](O)CN1c1cc2c(cc1F)c(=O)c(C(=O)O)cn2C1CC1 | 0.3299 | 2 (≈ 6.02 µM) | 0.25 (≈ 0.752 µM) | 0.5 (≈ 1.5 µM) | 0.25 (≈ 0.752 µM) | 0.25 (≈ 0.752 µM) | 0.25 (≈ 0.752 µM) | 0.25 (≈ 0.752 µM) | 0.015 (≈ 0.0451 µM) | 0.5 (≈ 1.5 µM) | 4 (≈ 12 µM) | 0.25 (≈ 0.752 µM)
13 | CC[C@H]1[C@@H](O)CN1c1c(F)cc2c(=O)c(C(=O)O)cn(C3CC3)c2c1F | 0.679 | 8 (≈ 22 µM) | 0.5 (≈ 1.37 µM) | 1 (≈ 2.74 µM) | 0.5 (≈ 1.37 µM) | 0.5 (≈ 1.37 µM) | 0.5 (≈ 1.37 µM) | 1 (≈ 2.74 µM) | 0.12 (≈ 0.329 µM) | 1 (≈ 2.74 µM) | 8 (≈ 22 µM) | 0.5 (≈ 1.37 µM)
14 | CCn1cc(C(=O)O)c(=O)c2cc(F)c(N3CC(C)(N)C3)c(F)c21 | -0.0757 | – | – | – | – | – | – | – | – | – | – | –
15 | CNC1(C)CN(c2nc3c(cc2F)c(=O)c(C(=O)O)cn3C(C)(C)C)C1 | 0.2107 | – | – | – | – | – | – | – | – | – | – | –
16 | CCNCC1CN(c2c(F)cc3c(=O)c(C(=O)O)cn(C4CC4)c3c2F)C1 | 0.2742 | – | – | – | – | – | – | – | – | – | – | –
17 | CC1(O)CN(c2cc3c(cc2F)c(=O)c(C(=O)O)cn3C2CC2)C1 | 0.2148 | – | – | – | – | – | – | – | – | – | – | –
18 | C[C@H]1[C@H](N)CN1c1c(F)cc2c(=O)c(C(=O)O)cn(C(C)(C)C)c2c1F | 0.262 | 0.5 (≈ 1.37 µM) | 0.06 (≈ 0.164 µM) | 0.25 (≈ 0.684 µM) | 0.25 (≈ 0.684 µM) | 0.25 (≈ 0.684 µM) | 0.25 (≈ 0.684 µM) | 0.25 (≈ 0.684 µM) | 0.06 (≈ 0.164 µM) | 0.25 (≈ 0.684 µM) | 2 (≈ 5.47 µM) | 0.25 (≈ 0.684 µM)
19 | CCNCC1(C)CN(c2c(F)cc3c(=O)c(C(=O)O)cn(C4CC4)c3c2F)C1 | -0.0118 | – | – | – | – | – | – | – | – | – | – | –
20 | C[C@H]1[C@H](N)CN1c1nc2c(cc1F)c(=O)c(C(=O)O)cn2CCF | -0.2166 | 4 (≈ 11.8 µM) | 0.06 (≈ 0.177 µM) | 0.12 (≈ 0.355 µM) | 0.5 (≈ 1.48 µM) | 0.5 (≈ 1.48 µM) | 0.06 (≈ 0.177 µM) | 1 (≈ 2.96 µM) | 0.12 (≈ 0.355 µM) | 0.06 (≈ 0.177 µM) | 2 (≈ 5.91 µM) | 0.5 (≈ 1.48 µM)
21 | CC1(N)CN(c2nc3c(cc2F)c(=O)c(C(=O)O)cn3C(C)(C)C)C1 | 0.0128 | – | – | – | – | – | – | – | – | – | – | –
22 | CCn1cc(C(=O)O)c(=O)c2c(N)c(F)c(N3CC(C)(N)C3)c(F)c21 | 0.0367 | – | – | – | – | – | – | – | – | – | – | –
23 | CNC1CN(c2c(F)cc3c(=O)c(C(=O)O)cn(-c4ccc(F)cc4F)c3c2Cl)C1 | 0.25 | – | – | – | – | – | – | – | – | – | – | –
24 | CCn1cc(C(=O)O)c(=O)c2cc(F)c(N3C[C@@H](N)[C@@H]3C)c(Cl)c21 | 0.16 | 0.5 (≈ 1.41 µM) | 0.03 (≈ 0.0848 µM) | 0.06 (≈ 0.17 µM) | 0.12 (≈ 0.339 µM) | 0.12 (≈ 0.339 µM) | 0.06 (≈ 0.17 µM) | 0.12 (≈ 0.339 µM) | 0.03 (≈ 0.0848 µM) | 0.03 (≈ 0.0848 µM) | – | 0.25 (≈ 0.707 µM)
25 | CCC1(O)CN(c2c(F)cc3c(=O)c(C(=O)O)cn(C4CC4)c3c2F)C1 | 0.7591 | – | – | – | – | – | – | – | – | – | – | –
26 | Nc1c(F)c(N2CC(O)C2)c(F)c2c1c(=O)c(C(=O)O)cn2C1CC1 | 0.3487 | – | – | – | – | – | – | – | – | – | – | –
27 | CNC1CN(c2c(F)cc3c(=O)c(C(=O)O)cn(C4CC4)c3c2Cl)C1 | 0.115 | – | – | – | – | – | – | – | – | – | – | –
28 | CCNCC1CN(c2cc3c(cc2F)c(=O)c(C(=O)O)cn3C2CC2)C1 | -0.106 | – | – | – | – | – | – | – | – | – | – | –
29 | O=C(O)c1cn(C2CC2)c2cc(N3CCC3)c(F)cc2c1=O | 0.7188 | – | – | – | – | – | – | – | – | – | – | –
30 | CCC1(O)CN(c2cc3c(cc2F)c(=O)c(C(=O)O)cn3C2CC2)C1 | 0.6222 | – | – | – | – | – | – | – | – | – | – | –
